EWS-Fli block: EWS/Fli transcriptional activity inhibition; inhibition, % at 12.6 µM; A673 NR0B1-luciferase reporter, viability-normalised; 350,000 tested, 0.67% active; AID 651661;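 active = mean inhibition of at least 50% after viability correction, with every replicate also passing that limit; inconclusive = mean reaches 50% but only one of two replicates passes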;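 note: firefly luciferase signal divided by Alamar Blue viability fluorescence both relative to DMSO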
Ecoli rRNA inh: inhibits bacterial ribosomal RNA function over humanized ribosomes; E. coli WT GFP vs humanized-ribosome RFP mutants, fluorescence, 24 h; hits give low values; DMSO median 0, no signal -100; GFP signal change (wild-type ribosome), % (no concentration beside the values); 350,000 tested, 1.6% active; AID 720706;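 active = significant combined selectivity score with lowered wild-type GFP, culture density cut under 30%, mutant RFP and density less affected; inactive = any of these conditions unmet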
LGR2 inh: Drosophila LGR2 receptor signaling inhibition | HEK293 LGR2, CRE-luciferase, bursicon-stimulated, 4 h | inhibition, % at 9.99 µM | 380,000 tested, 0.35% active | AID 720647;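 active = drop in luminescence signal, shown as inhibition above about 50% in the replicate tests, limit read from the data, passing the limit was not always enough; inconclusive = probably only some replicates passing the limit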;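 note: agonist challenge used bursicon conditioned medium at about half maximal strength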
E-selectin induc: induces E-selectin expression in human endothelial cells. P16581. activation, % at 7.58 µM. 260,000 tested, 0.37% active. HUVEC E-selectin immunofluorescence imaging; normalized: neutral wells 0, TNF-alpha wells 100;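 active = mean E-selectin-positive cell signal at least 10% of the positive control, reached in at least 60% of replicates, without over 20% cell loss; inconclusive = no rule given, readout overlaps actives, possibly toxicity-flagged; inactive = the rest, including those meeting only one limit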
Target sequence (P16581 whole entry, looked up): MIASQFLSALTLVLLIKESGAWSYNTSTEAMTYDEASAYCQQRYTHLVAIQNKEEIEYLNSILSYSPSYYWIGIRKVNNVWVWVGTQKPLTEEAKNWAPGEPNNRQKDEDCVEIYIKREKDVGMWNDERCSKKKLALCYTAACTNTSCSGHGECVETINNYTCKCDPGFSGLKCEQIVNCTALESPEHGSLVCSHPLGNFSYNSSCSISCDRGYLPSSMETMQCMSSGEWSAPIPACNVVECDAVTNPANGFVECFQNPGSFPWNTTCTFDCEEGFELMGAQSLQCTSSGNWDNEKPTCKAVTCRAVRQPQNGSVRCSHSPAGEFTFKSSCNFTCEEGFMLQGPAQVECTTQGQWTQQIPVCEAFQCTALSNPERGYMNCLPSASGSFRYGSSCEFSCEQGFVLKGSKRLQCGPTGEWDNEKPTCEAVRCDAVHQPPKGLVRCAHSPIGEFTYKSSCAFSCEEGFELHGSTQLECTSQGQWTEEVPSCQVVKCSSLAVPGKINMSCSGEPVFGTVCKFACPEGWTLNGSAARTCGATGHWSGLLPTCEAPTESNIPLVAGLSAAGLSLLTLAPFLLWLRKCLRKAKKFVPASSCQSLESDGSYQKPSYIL
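Read-out basis: % PE-positive cells; Test system: HUVEC primary endothelial cells; Technique: immunofluorescence imaging; Dosing: single-point compound dose.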
Starred values were filed as active, the others as inactive; ? = inconclusive; / = no result shown. Most compounds without a hit are left out; they make up all but 2.4% or so of the library.

SMILES | EWS-Fli block | Ecoli rRNA inh | LGR2 inh | E-selectin induc
CC=Cc1ccc2n(c1=O)C[C@H]1[C@H](CO)[C@@H](C(=O)NCCC)[C@@H]2N1CCC(F)(F)F (mixture of isomers) | 2.8 | 0.2 | -0.8 | 0.1
Cc1ccc(S(=O)(=O)N(C)C[C@H]2Oc3ccc(NS(=O)(=O)c4ccc(F)cc4)cc3C(=O)N([C@@H](C)CO)C[C@@H]2C)cc1 | -2.2 | 1.2 | 1.0 | 2.0
O=C(O)c1cccc(Oc2ccc([N+](=O)[O-])cc2)c1 | / | / | 7.3 | /
COc1ccc(/C=C/C(=O)Nc2ccc(C)c(S(=O)(=O)N3CCOCC3)c2)cc1 | 10.8 | / | / | /
O=S(=O)(NCc1cc(-c2ccccc2)no1)c1ccccc1 | -20.0 | -23.0* | 5.5 | /
CC(=O)c1ccc(OCc2cc(C(=O)N3CCCCC3c3cccnc3)no2)cc1 (stereo unspecified) | -73.7 | -27.9* | -24.3 | -0.4
Cn1ccc(/C=N/N=C2/NC(=O)CS2)n1 | -2.3 | -43.2* | -0.5 | 0.1
C[C@H]1CC=CC[C@H](c2ccc(F)cc2)NC(=O)[C@H](C)N(C)C(=O)c2ccccc2O1 (mixture of isomers) | / | 0.3 | / | /
CCOC(=O)c1sc2nc(NC(=O)C3CC3)sc2c1C | -56.5 | -2.7 | -37.7 | 2.4
CCN(CC)CCCNC(=S)N1CCN(c2nc(-c3ccc(F)cc3)cs2)CC1 | 61.1* | -51.8 | 10.9 | 0.2
C[C@@H]1CN([C@@H](C)CO)C(=O)c2cc(NC(=O)CCCCCC(=O)Nc3ccccc3N)ccc2O[C@H]1CN(C)C(=O)Nc1ccc2c(c1)OCO2 | 10.9 | -4.4 | 5.5 | 104.7*
CN(C)CCCn1c(=O)n(CCc2ccccc2)c(=O)c2c3c(sc21)CCCCC3 | 3.0 | -48.8 | / | /
C[C@H](CO)N1C[C@H](C)[C@H](CN(C)S(=O)(=O)c2cn(C)cn2)Oc2ccc(NC(=O)Cn3cnnn3)cc2CC1=O | -3.9 | 1.8 | 14.9 | -10.3
CCOc1cc(/C=C2\SC(=Nc3ccccc3)N(c3ccccc3)C2=O)ccc1OCC(=O)O | -36.3 | -30.5* | 6.0 | -2.1
Brc1ccc(CN2CCN(Cc3c[nH]c4ccccc34)CC2)cc1 | 21.3 | -0.5 | 0.5 | -0.1
COc1ccc(-c2csc3ncn(-c4ccccc4OC)c(=O)c23)cc1OC | 0.2 | -26.1* | -12.1 | 0.1
COc1ccc(/C=C/C(=O)Nc2ccccc2C(F)(F)F)cc1OC | -1.7 | 4.1 | -24.4 | 0.0
CNC(=O)C[C@@H]1CC[C@@H]2[C@@H](COc3ccc(NC(=O)C(C)C)cc3C(=O)N2C)O1 | -10.9 | 0.8 | -13.5 | 0.0
O=C(Nc1ccccc1)Nc1nc(-c2ccc(Cl)cc2)cs1 | -3.8 | -18.4* | / | /
Cc1ccc(C(=O)NNC(=O)c2ccc3ccccc3c2O)cc1 | 7.2 | -27.3* | -2.6 | /
COc1cccc(CN(C)C(=O)C23CC4CC(CC(NC(C)=O)(C4)C2)C3)c1OC | / | 1.7 | -0.3 | 0.0
COc1ccc(C(=O)N/N=C/c2ccccn2)cc1OC | 6.3 | -29.4* | -13.7 | /
NC(N)=N/N=C/c1ccc(OCc2ccccc2Cl)cc1 | 57.7* | -57.8 | 1.0 | /
O=C(CSc1nnc(-c2c[nH]c3ccccc23)o1)N1c2ccccc2CCc2ccccc21 | 7.3 | -8.8 | 11.2 | /
COc1cccc(C(=O)/C=C2\Sc3ccccc3N2C)c1 | -80.6 | -28.5* | -5.5 | /
SMILES | EWS-Fli block | Ecoli rRNA inh | LGR2 inh | E-selectin induc
COc1cccc(NC(=O)Nc2cccn(Cc3ccc(C)cc3)c2=O)c1 | -0.6 | -28.6* | 28.8 | -0.6
Cc1cccc(Oc2ccc(NC(=O)c3ccccc3C(=O)O)cc2)c1C | 11.5 | -27.7 | -37.5 | /
Cc1noc(C)c1NC(=O)Nc1cccc2c1O[C@@H](CN(C)C(=O)NC1CCCCC1)[C@H](C)CN([C@H](C)CO)C2=O | -2.8 | -0.2 | 20.2 | -0.1
CCOc1ccc(/C=N/NC(=O)c2[nH]c3ccc(C)cc3c2C)cc1 | -2.8 | -2.5 | -14.4 | /
CCOC(=O)N1CCN(c2nc3ccccc3n3cnnc23)CC1 | -6.3 | -17.3* | 7.3 | -0.3
COc1cc2c(cc1OC)C(C)N(C(=O)c1sc(-c3cnccn3)nc1C)CC2 (stereo unspecified) | 6.0 | -33.8* | -4.6 | 0.0
C[C@H]1CN([C@@H](C)CO)C(=O)c2cccc(NC(=O)C3CCOCC3)c2O[C@H]1CN(C)CC1CCCCC1 | -2.1 | 0.1 | -41.2 | 4.2
C[C@@H]1CN([C@H](C)CO)C(=O)c2cc(C#CC3CC3)cnc2O[C@@H]1CN(C)C(=O)C1CCCCC1 | -5.0 | -0.3 | 6.2 | 0.2
CCN1C(=O)C(CC(=O)Nc2ccc(OC)cc2)N(Cc2cccs2)C1=S (stereo unspecified) | 4.0 | -30.7* | 11.9 | /
CCCCNc1c(-c2ccc(OC)c(SC3CCCCC3)c2)nc2cc(C)ccn12 | 41.2 | / | 26.9 | -0.3
Cn1c(SCC(=O)Nc2ccccc2-c2ccccc2)nnc1-c1ccco1 | -20.5 | -23.8* | -3.1 | /
NS(=O)(=O)c1ccc(Sc2nc3ccccc3s2)c([N+](=O)[O-])c1 | 25.2 | -25.1* | / | /
CCCNC(=O)Nc1ccc2c(c1)OC[C@H](C)N(C(=O)CC)C[C@@H](C)[C@H](OC)CN(C)C2=O | -3.4 | 1.1 | 4.7 | 1.0
O=C(/C=C/c1ccccn1)c1ccc(Br)cc1O | 12.0 | -13.7 | -2.5 | 105.3*
O=C1C=CC(c2c[nH]c3ccccc23)CC1 (stereo unspecified) | 18.2 | -13.7* | -5.7 | 0.0
CCC(=O)N1CC2(C1)CN(Cc1ccc3c(c1)OCO3)[C@H](CO)c1c2c2ccc(OC)cc2n1C | 0.5 | -1.6 | 9.3 | 0.2
CN(C)CCCN(C(=O)/C=C/c1cccs1)c1nc2c(F)cccc2s1 | -6.1 | 0.3 | 55.7* | -0.3
COc1ccc(NC(=O)N(C)C[C@@H]2Oc3ccc(NC(=O)Cc4cn(C)c5ccccc45)cc3CC(=O)N([C@H](C)CO)C[C@@H]2C)cc1 | -1.0 | 4.7 | -1.1 | -12.3
Cc1cccc(-c2ccc([C@@H]3[C@@H](CO)N4C(=O)CN(C(=O)c5cnccn5)C[C@@H]34)cc2)c1 | / | 3.0 | / | /
CSc1ccccc1NC(=O)Nc1cccc(Cl)c1 | -59.9 | -27.9* | -43.7 | /
Cc1ccc(OCc2ccc(C(=O)O)o2)c([N+](=O)[O-])c1 | -1.8 | -26.5* | -8.9 | /
COc1ccccc1NC(=O)N1CCCCN2[C@@H](CO)[C@H](c3ccc(-c4ccccc4)cc3)[C@@H]2C1 | -8.6 | / | / | /
C[C@H]1CN([C@@H](C)CO)C(=O)Cc2cc(NC(=O)CCC(F)(F)F)ccc2O[C@@H]1CN(C)Cc1ccc(C(=O)Nc2ccccc2N)cc1 | -2.4 | -3.3 | -2.0 | /
Cc1ccc(NC(=O)CCc2c(C)nn(-c3ccc(N4CCCCC4)nn3)c2C)cc1 | -75.1 | -25.1* | -36.2 | /
Cc1noc(C)c1S(=O)(=O)Nc1ccc2c(c1)C(=O)N([C@H](C)CO)C[C@H](C)[C@@H](CN(C)Cc1ccc(Cl)c(Cl)c1)O2 | 5.7 | -2.4 | -29.2 | /
COc1ccc(NC(=O)N[C@H]2CC[C@H](CCNS(=O)(=O)c3cccc(Cl)c3)O[C@H]2CO)cc1 | 7.7 | -6.5 | -3.7 | -0.6
CN1C(=O)[C@@H]2[C@@H](C[C@]3(COc4ccccc4)OC[C@H]2/C3=C\c2ccccc2)C1=O | -0.2 | / | / | /
O=C(CSc1ccc2c(c1)OCCO2)N1CCN(c2ccccc2O)CC1 | -6.4 | -6.5 | -1.3 | /

From PubChem BioAssay
